Source: ChEMBL document CHEMBL4152245, “Design, synthesis and biological evaluation of benzo[cd]indol-2(1H)-ones derivatives as BRD4 inhibitors” (Eur J Med Chem, 2018)
Activity calls are given as the source filed them. The calls are words filed in the database; no cut-off is given here.

Experiments:
[1] = target: T1, Bromodomain-containing protein 4 (Homo sapiens, UniProt O60885); assay: (§1) Inhibition of His-tagged BRD4 bromodomain-1 (unknown origin) expressed in Escherichia coli BL21(DE3) at 5 uM using SGRGK(Ac)-GG-K(Ac)-GLG-K(Ac)-GGA-K(Ac)-RHRKVGG-K-Biotin as substrate preincubated for 15 mins followed by substrate addition measured after 10 mins by Alphascreen assay relative to control
In short: (§2)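 His-tagged BRD4_BD1 purified by Ni-NTA, anion exchange and gel filtration, tag retained. Assay buffer: 20 mM HEPES pH 7.4, 0.1% BSA, 0.01% Triton X-100, 1 mM DTT. Protein preincubated with compound 15 min at room temperature, biotinylated tetra-acetyl peptide added for 10 min, then streptavidin donor and nickel chelate acceptor beads for 60 min. Compounds screened at 20 and 5 µM; IC50 from three independent experiments.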

[2] = target: T1, Bromodomain-containing protein 4; assay: as §1, with “at 20” for “at 5”; in short: as §2
[3] = target: T1, Bromodomain-containing protein 4; assay: as §1, with “at 100” for “at 5”
[4] = target: T1, Bromodomain-containing protein 4; assay: Inhibition of His-tagged BRD4 bromodomain-1 (unknown origin) expressed in Escherichia coli BL21(DE3) using SGRGK(Ac)-GG-K(Ac)-GLG-K(Ac)-GGA-K(Ac)-RHRKVGG-K-Biotin as substrate preincubated for 15 mins followed by substrate addition measured after 10 mins by Alphascreen assay; in short: as §2

Row | Compound | inhibition [1] | inhibition [2] | inhibition [3] | IC50 [4]
1 | CCN1C(=O)c2cccc3c(S(=O)(=O)N4CCC[C@@H](N)C4)ccc1c23 | inactive | inactive | – | –
2 | CCN1C(=O)c2cccc3c(S(=O)(=O)NCCC(=O)O)ccc1c23 | 41% | 60% | – | –
3 | CCN1C(=O)c2cccc3c(S(=O)(=O)N[C@@H](Cc4ccccc4)C(=O)O)ccc1c23 | 4% | inactive | – | –
4 | CN1C(=O)c2cccc3c(S(=O)(=O)N4CCCC4)ccc1c23 | 5% | 25% | – | –
5 | CCN1C(=O)c2cccc3c(S(=O)(=O)N4CCC(NC(=O)OC(C)(C)C)CC4)ccc1c23 | 18% | 45% | – | –
6 | CCN1C(=O)c2cccc3c(S(=O)(=O)N[C@H](C(=O)O)C(C)C)ccc1c23 | inactive | inactive | – | –
7 | O=C(c1ccccc1)c1ccc(NS(=O)(=O)c2cccc(Br)c2)cc1 | – | – | > 90% | –
8 | O=C(O)CN1C(=O)c2cccc3c(S(=O)(=O)N4CCCC4)ccc1c23 | inactive | 4% | > 90% | 23.1 µM
9 | CCN1C(=O)c2cccc3c(S(=O)(=O)N4CCC(CNC(=O)OC(C)(C)C)CC4)ccc1c23 | inactive | 18% | – | –
10 | CCN1C(=O)c2cccc3c(S(=O)(=O)N4CC[C@H](N)C4)ccc1c23 | inactive | inactive | – | –
11 | CCCN1C(=O)c2cccc3c(S(=O)(=O)N4CCCC4)ccc1c23 | inactive | 15% | > 90% | 11 µM
12 | CCN1C(=O)c2cccc3c(S(=O)(=O)N4CCC[C@@H](NC(=O)OC(C)(C)C)C4)ccc1c23 | 9% | 20% | – | –
13 | CCN1C(=O)c2cccc3c(S(=O)(=O)N4CCC[C@@H]4C(=O)Nc4ccccc4O)ccc1c23 | inactive | inactive | – | –
14 | CCN1C(=O)c2cccc3c(S(=O)(=O)N4CCC(N)CC4)ccc1c23 | inactive | 16% | – | –
15 | CCN1C(=O)c2cccc3c(S(=O)(=O)NCCCO)ccc1c23 | inactive | inactive | – | –
16 | O=C1c2cccc3c(S(=O)(=O)N4CCCC4)ccc(c23)N1CCO | inactive | 8% | > 90% | 69.2 µM
17 | CCOC(=O)CNS(=O)(=O)c1ccc2c3c(cccc13)C(=O)N2CC | inactive | 12% | – | –
18 | CCN1C(=O)c2cccc3c(S(=O)(=O)N4CCC(CN)CC4)ccc1c23 | 23% | 74% | – | –
19 | CN(C)C(=O)CN1C(=O)c2cccc3c(S(=O)(=O)N4CCCC4)ccc1c23 | inactive | inactive | > 90% | 18.7 µM
20 | CCN1C(=O)c2cccc3c(S(=O)(=O)N4CCC[C@@H]4C(=O)Nc4ccccc4C)ccc1c23 | inactive | 39% | – | –
21 | CCN1C(=O)c2cccc3c(S(=O)(=O)NCCC(=O)OC)ccc1c23 | 29% | 66% | – | –
22 | CCN1C(=O)c2cccc3c(S(=O)(=O)N4CC[C@H](O)C4)ccc1c23 | 35% | 88% | – | –
23 | CCN1C(=O)c2cccc3c(S(=O)(=O)N4CCC[C@@H]4C(=O)NO)ccc1c23 | 7% | 50% | – | –
24 | CCN1C(=O)c2cccc3c(S(=O)(=O)N4CC[C@@H](O)C4)ccc1c23 | 21% | 67% | > 90% | 27.5 µM

Row | Compound | inhibition [1] | inhibition [2] | inhibition [3] | IC50 [4]
25 | CCN1C(=O)c2cccc3c(S(=O)(=O)Nc4ccccc4OC)ccc1c23 | 33% | 82% | – | –
26 | CCN1C(=O)c2cccc3c(S(=O)(=O)N4CCC[C@H]4CO)ccc1c23 | 11% | 22.4% | – | –
27 | CCN1C(=O)c2cccc3c(S(=O)(=O)N[C@@H](Cc4ccccc4)C(=O)OC)ccc1c23 | 37% | 71% | – | –
28 | CCN1C(=O)c2cccc3c(S(=O)(=O)N4CC[C@@H](NC(=O)OC(C)(C)C)C4)ccc1c23 | 57% | 95% | > 90% | 13.3 µM
29 | CCN1C(=O)c2cccc3c(S(=O)(=O)N4CCC[C@@H]4C(=O)OC)ccc1c23 | 27% | 61% | – | –
30 | CCN1C(=O)c2cccc3c(S(=O)(=O)N4CCC[C@H](N)C4)ccc1c23 | inactive | inactive | – | –
31 | CCN1C(=O)c2cccc3c(S(=O)(=O)N4CCC[C@H](O)C4)ccc1c23 | inactive | 14% | – | –
32 | CCN1C(=O)c2cccc3c(S(=O)(=O)N[C@H](C(=O)OC)C(C)C)ccc1c23 | 21% | 89% | – | –
33 | CCN1C(=O)c2cccc3c(S(=O)(=O)N4CCC[C@@H]4C(=O)Nc4ccc(C)cc4)ccc1c23 | 8% | 51% | – | –
34 | CCN1C(=O)c2cccc3c(S(=O)(=O)N4CCC[C@@H](O)C4)ccc1c23 | 9% | 27% | > 90% | 32.2 µM
35 | CCN1C(=O)c2cccc3c(S(=O)(=O)N(CC)CC)ccc1c23 | 29% | 82% | > 90% | 42.2 µM
36 | CCN1C(=O)c2cccc3c(S(=O)(=O)N4CCC[C@H](NC(=O)OC(C)(C)C)C4)ccc1c23 | 7% | 20% | – | –
37 | CCN1C(=O)c2cccc3c(S(=O)(=O)N4CCOCC4)ccc1c23 | 55% | 97% | – | –
38 | CCN1C(=O)c2cccc3c(S(=O)(=O)N4CC[C@H](NC(=O)OC(C)(C)C)C4)ccc1c23 | 37% | 88% | > 90% | 50.7 µM
39 | CCN1C(=O)c2cccc3c(S(=O)(=O)N4CCC[C@@H]4CO)ccc1c23 | 9% | 4% | – | –
40 | CCN1C(=O)c2cccc3c(S(=O)(=O)N4CCC[C@@H]4C(=O)Nc4ccc(O)cc4)ccc1c23 | 18% | 63% | – | –
41 | CC(=O)N1C(=O)c2cccc3c(S(=O)(=O)N4CCCC4)ccc1c23 | 7% | 9% | > 90% | 12.7 µM
42 | CCN1C(=O)c2cccc3c(S(=O)(=O)N4CC[C@H](OC)C4)ccc1c23 | 28% | 80% | – | –
43 | CCN1C(=O)c2cccc3c(S(=O)(=O)N4CCC[C@@H]4C(=O)Nc4ccc(Cl)cc4)ccc1c23 | 42% | 89% | – | –
44 | CCN1C(=O)c2cccc3c(S(=O)(=O)N4CCCCC4)ccc1c23 | 58% | 99% | > 90% | 47.3 µM
45 | CCN1C(=O)c2cccc3c(S(=O)(=O)N4CC[C@@H](N)C4)ccc1c23 | 3% | inactive | – | –
46 | CCN1C(=O)c2cccc3c(S(=O)(=O)NCC(=O)O)ccc1c23 | inactive | 53% | – | –
47 | CCN1C(=O)c2cccc3c(S(=O)(=O)N4CC[C@@H](OC)C4)ccc1c23 | 17% | 8% | > 90% | 13.3 µM
